Each structure is given as a SMILES string.

In test [1] the target is T1, 5-hydroxytryptamine receptor 1A (Rattus norvegicus, UniProt P19327).
T1 sequence (P19327 whole entry): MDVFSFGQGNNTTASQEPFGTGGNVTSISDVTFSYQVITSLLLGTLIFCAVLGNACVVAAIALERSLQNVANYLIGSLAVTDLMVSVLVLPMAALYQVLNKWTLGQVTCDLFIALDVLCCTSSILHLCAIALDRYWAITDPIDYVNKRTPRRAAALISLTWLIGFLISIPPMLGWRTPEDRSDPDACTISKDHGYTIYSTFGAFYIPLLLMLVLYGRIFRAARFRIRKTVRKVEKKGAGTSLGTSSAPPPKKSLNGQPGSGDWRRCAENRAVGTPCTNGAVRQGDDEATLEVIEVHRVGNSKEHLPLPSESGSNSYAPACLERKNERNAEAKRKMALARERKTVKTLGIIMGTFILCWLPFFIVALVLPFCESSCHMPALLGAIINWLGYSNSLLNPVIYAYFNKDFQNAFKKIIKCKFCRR
Nature of the test: Displacement of [3H]8-OH-DPAT from 5HT1A receptor in rat hippocampal membrane by radioligand binding assay. It counts as cell membranes, Hippocampus. The method, boiled down:
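Rat hippocampal membranes were incubated with [3H]-8-OH-DPAT (170 Ci/mmol), with 10 µM 5-HT for non-specific binding. Competition used 7–9 test concentrations, each in triplicate, to give Ki. Values are means of three experiments run in triplicate.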
For orientation: Displacement assays read how much labelled ligand stays bound in the presence of the test substance.

Test [2] deals with T2, 5-hydroxytryptamine receptor 1A (Rattus norvegicus) (UniProt P19327).
T2 sequence (whole entry): T1 sequence (P19327 whole entry)
Nature of the test: Displacement of [3H]8-OH-DPAT from 5HT1A receptor in rat hippocampal membrane at 10^-6 M by radioligand binding assay. It counts as cell membranes. The note with it: Hippocampus. The method, boiled down: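 Single-point screen at 1 µM on rat hippocampal membranes, reported as % inhibition of [3H]-8-OH-DPAT (170 Ci/mmol) binding. Non-specific binding was defined with 10 µM 5-HT. Compounds inhibiting at least 85% went on to full competition.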

The target of test [3] is 5-hydroxytryptamine receptor 2A (Rattus norvegicus) (UniProt P14842). Nature of the test: Displacement of [3H]ketanserin from 5HT2A receptor in rat cortex membrane at 10^-6 M by radioligand binding assay. It counts as cell membranes. The method, boiled down: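 Single-point screen at 1 µM, reported as % inhibition of [3H]-ketanserin (88.0 Ci/mmol) binding. Non-specific binding was defined with 1 µM methysergide. Compounds inhibiting at least 85% went on to full competition.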
5-hydroxytryptamine receptor 2A (Rattus norvegicus), sequence (P14842 whole entry): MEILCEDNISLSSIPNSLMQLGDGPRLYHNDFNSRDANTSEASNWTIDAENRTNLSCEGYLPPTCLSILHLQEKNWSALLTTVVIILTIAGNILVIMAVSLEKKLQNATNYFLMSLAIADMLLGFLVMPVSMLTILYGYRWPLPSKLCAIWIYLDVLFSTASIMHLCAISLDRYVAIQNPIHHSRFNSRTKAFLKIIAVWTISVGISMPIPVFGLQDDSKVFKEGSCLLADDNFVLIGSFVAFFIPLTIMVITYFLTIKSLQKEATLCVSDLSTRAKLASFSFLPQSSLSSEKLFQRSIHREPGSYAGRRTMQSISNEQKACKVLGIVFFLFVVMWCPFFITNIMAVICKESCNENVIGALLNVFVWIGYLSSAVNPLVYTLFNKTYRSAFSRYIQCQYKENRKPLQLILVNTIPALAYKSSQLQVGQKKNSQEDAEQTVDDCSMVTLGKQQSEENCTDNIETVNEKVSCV

One may read the Ki as the dissociation constant of the complex between target and ligand, obtained from inhibition or displacement. Lower therefore signals higher affinity. The inhibition is the relative decrease from the control value, in per cent. Higher therefore signals a response far below the control. In the case of `O=c1c2cnc3ccccc3c2ncn1CCCN1CCN(c2ccc(F)cc2)CC1`, the Ki in test [1] came out at 129 nM. Also, the inhibition in test [2] was determined as 85%; in test [3] it was 73%.
With `O=c1c2cnc3ccccc3c2ncn1CCN1CCN(c2ccc(-c3ncccn3)cc2)CC1`, the inhibition came to 10% in test [2] and 29% in test [3].
Compound `COc1cccc(N2CCN(CCCn3cnc4c(cnc5ccccc54)c3=O)CC2)c1` came in with a Ki in test [1] of 120 nM. Besides, the inhibition in test [2] amounted to 89%; in test [3] it was 26%.
With `O=c1c2cnc3ccccc3c2ncn1CCCN1CCN(c2ccccc2F)CC1`, the Ki in test [1] was 55 nM. Moreover, the values for the inhibition in test [2] and in test [3] were 92% and 27%, respectively.
Taken in the same sequence, the figures for `COc1ccccc1N1CCN(CCn2cnc3c(cnc4ccc(C)cc43)c2=O)CC1` were 82 nM, 88% and 11%.
Taken in the same sequence, the figures for `COc1ccccc1N1CCN(CCCn2cnc3c(cnc4cc(C)ccc43)c2=O)CC1` were 31 nM, 92% and 18%.
Compound `O=c1c2cnc3ccccc3c2ncn1CCCN1CCN(c2ccccc2)CC1` yielded a Ki in test [1] of 47 nM. Further, the inhibition in test [2] stood at 95%; in test [3], 66%.
In test [1], `Cc1ccc2ncc3c(=O)n(CCCN4CCN(c5ccccc5)CC4)cnc3c2c1` gave a Ki of 128 nM. Further, the inhibition in test [2] was 86%; in test [3] it was 28%.
In the case of `COc1ccccc1N1CCN(CCCCn2cnc3c(cnc4cc(C)ccc43)c2=O)CC1`, the Ki in test [1] was found to be 20 nM. Also, the inhibition is 99% in test [2] and 43% in test [3].
With `COc1ccc(N2CCN(CCCn3cnc4c(cnc5ccccc54)c3=O)CC2)cc1`, the figures for the inhibition in test [2] and in test [3] were 0% and 23%, respectively.
As to `Cc1ccc2c(c1)ncc1c(=O)n(CCCN3CCN(c4ccccc4)CC3)cnc12`, in test [1], the Ki stood at 125 nM. For the same compound, the inhibition in test [2] is 86%; in test [3] it was 44%.
On to `COc1ccccc1N1CCN(CCn2cnc3c(cnc4cc(C)ccc43)c2=O)CC1`, for which the Ki in test [1] came out at 14 nM. In addition, the inhibition was found to be 96% in test [2] and 19% in test [3].
As to `Cc1ccccc1N1CCN(CCCn2cnc3c(cnc4ccccc43)c2=O)CC1`, the inhibition in test [2] amounted to 81%; in test [3] it was 32%.
The corresponding values for `COc1cccc(N2CCN(CCn3cnc4c(cnc5ccccc54)c3=O)CC2)c1` are 82% and 11%.
Consider `O=c1c2cnc3ccccc3c2ncn1CCCN1CCN(c2ccc(Cl)cc2)CC1`, for which the inhibition is 42% in test [2] and 67% in test [3].
`O=c1c2cnc3ccccc3c2ncn1CCN1CCN(c2cccc(C(F)(F)F)c2)CC1`: the Ki in test [1] stood at 160 nM. Also, the inhibition in test [2] came out at 89%; in test [3] it was 36%.
As for `Cc1ccc2c(c1)ncc1c(=O)n(CCCN3CCN(c4cccc(Cl)c4)CC3)cnc12`, the inhibition in test [2] was 73%; in test [3] it was 40%.
As for `O=c1c2cnc3ccccc3c2ncn1CCN1CCN(c2ccccc2)CC1`, the inhibition stood at 66% in test [2] and 26% in test [3].
As to `O=c1c2cnc3ccccc3c2ncn1CCCN1CCN(c2cccc(Cl)c2)CC1`, the affinity in test [1] corresponds to a Ki of 80 nM. Besides, the results for the inhibition in test [2] and in test [3] were 91% and 63%, respectively.
In turn, `Cc1ccc2c(c1)ncc1c(=O)n(CCCCN3CCN(c4ccccc4F)CC3)cnc12` yielded a Ki in test [1] of 83 nM. Further, the inhibition in test [2] stood at 90%; in test [3], 45%.
Take `Cc1ccc2c(c1)ncc1c(=O)n(CCCCN3CCN(c4ccc(F)cc4)CC3)cnc12`: the inhibition was 60% in test [2] and 57% in test [3].
As for `COc1ccc(N2CCN(CCn3cnc4c(cnc5ccccc54)c3=O)CC2)cc1`, the inhibition was found to be 6% in test [2] and 28% in test [3].
`O=c1c2cnc3ccccc3c2ncn1CCN1CCN(c2ccccc2Cl)CC1` showed a Ki in test [1] of 78 nM. Also, the inhibition in test [2] came to 90%; in test [3], 17%.
As to `Cc1ccc2ncc3c(=O)n(CCCN4CCN(c5ccc(F)cc5)CC4)cnc3c2c1`, the inhibition in test [2] amounted to 67%; in test [3] it was 39%.
On to `COc1ccc(N2CCN(CCn3cnc4c(cnc5cc(C)ccc54)c3=O)CC2)cc1`, for which the inhibition in test [2] and in test [3] was 9% throughout.
Turning to `COc1ccccc1N1CCN(CCCn2cnc3c(cnc4ccc(C)cc43)c2=O)CC1`, the affinity in test [1], expressed as Ki, was 26 nM. Moreover, the values for the inhibition in test [2] and in test [3] were 93% and 5%, respectively.
Take `COc1ccc(N2CCN(CCn3cnc4c(cnc5ccc(C)cc54)c3=O)CC2)cc1`: the inhibition in test [2] turned out to be 5%; in test [3], 4%.
As to `Cc1ccc2ncc3c(=O)n(CCN4CCN(c5cccc(C(F)(F)F)c5)CC4)cnc3c2c1`, the results for the inhibition in test [2] and in test [3] were 82% and 8%, respectively.
Take `O=c1c2cnc3ccccc3c2ncn1CCN1CCN(c2cccc(Cl)c2)CC1`: the affinity in test [1], expressed as Ki, was 55 nM. Moreover, the results for the inhibition in test [2] and in test [3] were 93% and 22%, respectively.
With `Cc1ccc2c(c1)ncc1c(=O)n(CCCN3CCN(c4ccc(F)cc4)CC3)cnc12`, the inhibition worked out at 68% in test [2] and 45% in test [3].
With `COc1ccccc1N1CCN(CCCn2cnc3c(cnc4ccccc43)c2=O)CC1`, the Ki in test [1] worked out at 20 nM. Moreover, the results for the inhibition in test [2] and in test [3] were 97% and 8%, respectively.
As to `O=c1c2cnc3ccccc3c2ncn1CCN1CCN(c2ccc(F)cc2)CC1`, the inhibition in test [2] came to 40%; in test [3], 14%.
For `Cc1ccc2ncc3c(=O)n(CCCCN4CCN(c5cccc(Cl)c5)CC4)cnc3c2c1`, the affinity in test [1] corresponds to a Ki of 67 nM. Moreover, the inhibition worked out at 91% in test [2] and 57% in test [3].
Regarding `O=c1c2cnc3ccccc3c2ncn1CCN1CCN(c2ccc(Cl)cc2)CC1`, the figures for the inhibition in test [2] and in test [3] were 11% and 4%, respectively.
Compound `Cc1ccc2ncc3c(=O)n(CCCCN4CCN(c5ccccc5F)CC4)cnc3c2c1` gave a Ki in test [1] of 97 nM. Further, the figures for the inhibition in test [2] and in test [3] were 94% and 34%, respectively.
`Cc1ccc2ncc3c(=O)n(CCCCN4CCN(c5ccc(F)cc5)CC4)cnc3c2c1`: the figures for the inhibition in test [2] and in test [3] were 72% and 56%, respectively.
`Cc1ccc2c(c1)ncc1c(=O)n(CCCCN3CCN(c4cccc(Cl)c4)CC3)cnc12`: the Ki in test [1] was 172 nM. Also, the inhibition was found to be 85% in test [2] and 62% in test [3].
`Cc1ccccc1N1CCN(CCn2cnc3c(cnc4ccccc43)c2=O)CC1` had a Ki in test [1] of 514 nM. Further, the inhibition turned out to be 84% in test [2] and 34% in test [3].
The corresponding values for `COc1ccccc1N1CCN(CCCCn2cnc3c(cnc4ccc(C)cc43)c2=O)CC1` are 8 nM, 99% and 48%.
In test [1], `O=c1c2cnc3ccccc3c2ncn1CCCN1CCN(c2ccccc2Cl)CC1` displayed a Ki of 93 nM. The inhibition in test [2] is 87%; in test [3] it was 41%.
For `O=c1c2cnc3ccccc3c2ncn1CCN1CCN(c2ccccc2F)CC1`, the figures for the inhibition in test [2] and in test [3] were 47% and 25%, respectively.
Taken in the same sequence, the figures for `Cc1ccc2ncc3c(=O)n(CCCN4CCN(c5cccc(Cl)c5)CC4)cnc3c2c1` were 77% and 44%.

Source of the values: ChEMBL document CHEMBL1811770, “Synthesis and structural investigation of some pyrimido[5,4-c]quinolin-4(3H)-one derivatives with a long-chain arylpiperazine moiety as potent 5-HT(1A/2A) and 5-HT(7) receptor ligands” (Eur J Med Chem, 2011).
